These results are taken from PMC10520980 (European journal of medicinal chemistry, 2022).

pIC50: −log10 of the molar value. Like-named read-outs stand apart in the source and are kept apart here.

Data set [1] addresses T1, NTMT1 (Homo sapiens, UniProt Q9BV86).
T1 sequence (Q9BV86 1-223): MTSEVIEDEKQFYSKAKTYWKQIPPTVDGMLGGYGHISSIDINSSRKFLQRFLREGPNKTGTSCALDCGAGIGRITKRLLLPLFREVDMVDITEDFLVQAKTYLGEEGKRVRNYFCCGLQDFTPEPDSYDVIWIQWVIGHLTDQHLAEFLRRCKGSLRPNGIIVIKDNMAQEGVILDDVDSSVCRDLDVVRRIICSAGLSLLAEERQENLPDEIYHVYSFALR
In words: Degradation of NTMT1 in HCT116. It counts as cell-based. Particulars: for fold less potent than degrader 1 (DC50): HCT116; for DC50: read-out: DC50, NTMT1 degradation, HCT116, 24 h, Western blot. The essentials:
(§1)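 Cells were seeded at 8×10^4 per well, grown 24 h, then treated with graded concentrations for 24 h or at 50 μM over a time course, with DMSO control. Lysis was in Tris pH 8.0/NaCl/NP-40/Triton buffer, followed by BCA. 20 μg protein was run on 10% SDS-PAGE with PVDF transfer. Membranes were probed with rabbit anti-NTMT1 and anti-β-actin overnight at 4 °C, then chemiluminescence. Densitometry was normalised to DMSO, and DC50 was derived from these values. Triplicates.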

The target in data set [2] is T1, NTMT1. In words: Degradation of NTMT1 in HT29. It counts as cell-based. The conditions noted are these: for DC50: read-out: DC50, NTMT1 degradation, HT29, 24 h, Western blot. The method, boiled down:
as §1
(In western blotting, separated proteins are transferred to a membrane and probed.)

The test system of data set [3] is HCT116. In words: Cytotoxicity, WST-8 assay, HCT116. It counts as cell-based, human. Particulars: HCT116, up to 64 μM, 24 h. The method, boiled down: (§2)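 Cells were seeded at 5×10^3 per well and cultured 24 h. They were then exposed to a range of test compound concentrations or DMSO vehicle. A solution of 5 mM WST-8 plus 0.2 mM 1-methoxyphenazinium salt in 150 mM NaCl was added, followed by 3 h at 37 °C in 5% CO₂. Absorbance was read at 490 nm. Triplicates.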
On the technique in general: Tetrazolium assays rely on reduction of a dye to a coloured formazan, in cell work by metabolically active cells.

Data set [4] has as its system HT29. Description: Cytotoxicity, WST-8 assay, HT29. It counts as cell-based, human. The conditions noted are these: HT29, up to 64 μM, 24 h. The essentials:
as §2

Data set [5] has as its system ntmt1 KO HCT116 cells. Description: Cell proliferation assay. It counts as cell-based, human. Particulars: ntmt1 KO HCT116, various concentrations, 72 h.
For data set [6], the target named is T1, NTMT1. The conditions noted are these: read-out: cellular IC50; HCT116; cited from earlier work.
In data set [7] the target is T1, NTMT1. The conditions noted are these: read-out: cellular IC50; HT29; cited from earlier work.
Data set [8] concerns the target NTMT2 (Homo sapiens, UniProt Q5VVY1). Description: Selectivity: NTMT2 protein level in HCT116 and HT29. It counts as cell-based. Particulars: 24 h. The method, boiled down:
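HCT116 and HT29 cells were treated with a range of degrader concentrations for 24 h. Lysates were resolved by SDS-PAGE, and NTMT1, NTMT2 and β-actin band regions were cut from the same membrane. These were probed with rabbit anti-NTMT1, anti-NTMT2 and anti-actin, then goat anti-rabbit secondary and chemiluminescence. Triplicates.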

Data set [9] concerns calreticulin (CALR). Description: CALR expression by Western blot. It counts as cell-based, human. Particulars: HCT116, 25 μM, 24 h. The method, boiled down:
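HCT116 cells were treated at 25 μM for 24 h alongside the inhibitor comparator. Cells were lysed at 4 °C for 1 h in Tris pH 8.0/NaCl/NP-40/Triton X-100 buffer with protease inhibitor, and protein was quantified by BCA. 10 μg protein was run on 8% SDS-PAGE and transferred to PVDF. Blots were probed with rabbit anti-CALR and anti-β-actin, detected by chemiluminescence and quantified by densitometry. Triplicates.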

Data set [10] has as its target NTMT1-eGFP fusion protein (Homo sapiens, UniProt Q9BV86). Description: NTMT1 degradation visualized by fluorescence. The conditions noted are these: HCT116, 100 μM, 24 h. It counts as cell-based. The essentials: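 HCT116 cells were seeded at 1.5×10^5 per well. After 12 h they were transfected with pEGFP-n1-NTMT1 or empty pEGFP-n1 using Lipofectamine 3000 in reduced-serum medium with 20% FBS, for 8 h. Cells recovered 24 h in complete medium, then received 100 μM degrader or DMSO for 24 h. The GFP fusion was imaged on an inverted fluorescence microscope.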

Data set [11] relates to eGFP. In words: Control with plasmid expressing only eGFP in HCT116. It counts as cell-based, human. Particulars: HCT116, 100 μM, 24 h.
Data set [12] relates to NTMT1 and NTMT2. Particulars: cited from earlier work.

The term DC50 denotes the concentration giving 50% degradation. Broadly, the pIC50 is the IC50 on a negative log10 scale, so that one unit is a factor of ten.

Sequence of NTMT2 (Q5VVY1 whole entry): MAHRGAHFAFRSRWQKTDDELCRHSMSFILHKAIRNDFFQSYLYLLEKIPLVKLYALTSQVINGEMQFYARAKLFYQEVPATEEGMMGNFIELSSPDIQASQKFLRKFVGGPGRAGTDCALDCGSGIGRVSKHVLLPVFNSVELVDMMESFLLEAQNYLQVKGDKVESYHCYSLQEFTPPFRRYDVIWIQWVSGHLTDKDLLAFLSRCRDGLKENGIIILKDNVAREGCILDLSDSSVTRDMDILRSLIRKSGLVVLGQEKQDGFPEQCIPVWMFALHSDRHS

Take `Cc1ncsc1-c1ccc(CNC(=O)[C@@H]2C[C@@H](O)CN2C(=O)[C@H](C(C)C)N2Cc3ccccc3C2=O)c(OCCOCCOCCOCCNC(=O)c2ccccc2NC(=O)[C@H](CCCCN)NC(=O)[C@@H]2CCCN2C(=O)Cc2cccc3ccccc23)c1` [degrader 3, (2S,4R)-N-(2-((1-(2-((S)-6-amino-2-((S)-1-(2-(naphthalen-1-yl)acetyl)pyrrolidine-2-carboxamido)hexanamido)phenyl)-1-oxo-5,8,11-trioxa-2-azatridecan-13-yl)oxy)-4-(4-methylthiazol-5-yl)benzyl)-4-hydroxy-1-((S)-3-methyl-2-(1-oxoisoindolin-2-yl)butanoyl)pyrrolidine-2-carboxamide]: the “fold less potent than degrader 1 (DC50)” value in data set [1] is recorded as at least 9 fold. Also, the DC50 in data set [1] was 66.4 µM; in [2], 53.7 µM.
The corresponding values for `Cc1ncsc1-c1ccc(CNC(=O)[C@@H]2C[C@@H](O)CN2C(=O)[C@H](C(C)C)N2Cc3ccccc3C2=O)c(OCCOCCNC(=O)c2ccccc2NC(=O)[C@H](CCCCN)NC(=O)[C@@H]2CCCN2C(=O)Cc2cccc3ccccc23)c1` [degrader 2, (2S,4R)-N-(2-(2-(2-(2-((S)-6-amino-2-((S)-1-(2-(naphthalen-1-yl)acetyl)pyrrolidine-2-carboxamido)hexanamido)benzamido)ethoxy)ethoxy)-4-(4-methyl-thiazol-5-yl)benzyl)-4-hydroxy-1-((S)-3-methyl-2-(1-oxoisoindolin-2-yl)butanoyl)pyrrolidine-2-carboxamide] are at least 9 fold, 79.7 µM and 53.7 µM.
As for `Cc1ncsc1-c1ccc(CNC(=O)[C@@H]2C[C@H](O)CN2C(=O)[C@H](C(C)C)N2Cc3ccccc3C2=O)c(OCCNC(=O)c2ccccc2NC(=O)[C@H](CCCCN)NC(=O)[C@@H]2CCCN2C(=O)Cc2cccc3ccccc23)c1` [inhibitor 4, (2S,4S)-N-(2-(2-(2-((S)-6-amino-2-((S)-1-(2-(naphthalen-1-yl)acetyl)pyrrolidine-2-carboxamido)hexanamido)benzamido)ethoxy)-4-(4-methylthiazol-5-yl)benzyl)-4-hydroxy-1-((S)-3-methyl-2-(1-oxoisoindolin-2-yl)butanoyl)-pyrrolidine-2-carboxamide], the “NTMT1 level relative to DMSO control” value is recorded as “unable to reduce NTMT1 levels” in data set [1] (HCT116, 50 μM, 24 h) and “unable to reduce NTMT1 levels” in [2] (HT29, 50 μM, 24 h). For the same molecule, the “cytotoxicity (cell viability, WST-8)” value in data set [3] and in data set [4] was “No significant cytotoxicity” in each case. In addition, the “antiproliferative effect on ntmt1 KO cells” value in data set [5] is recorded as “neither compound displayed an antiproliferative effect”.
For the molecule `NCCCC[C@H](NC(=O)[C@@H]1CCCN1C(=O)Cc1cccc2ccccc12)C(=O)Nc1ccccc1C(N)=O` [DC541, (S)-N-((S)-6-amino-1-((2-carbamoylphenyl)amino)-1-oxohexan-2-yl)-1-(2-(naphthalen-1-yl)acetyl)pyrrolidine-2-carboxamide], the negative-log IC50 (pIC50) is below 4.00 in data set [6] and around 4.52 in data set [7].
On to `Cc1ncsc1-c1ccc(CNC(=O)[C@@H]2C[C@@H](O)CN2C(=O)[C@H](C(C)C)N2Cc3ccccc3C2=O)c(OCCNC(=O)c2ccccc2NC(=O)[C@H](CCCCN)NC(=O)[C@@H]2CCCN2C(=O)Cc2cccc3ccccc23)c1` [degrader 1, (2S,4R)-N-(2-(2-(2-((S)-6-amino-2-((S)-1-(2-(naphthalen-1-yl)acetyl)pyrrolidine-2-carboxamido)hexanamido)benzamido)ethoxy)-4-(4-methylthiazol-5-yl)benzyl)-4-hydroxy-1-((S)-3-methyl-2-(1-oxoisoindolin-2-yl)butanoyl)pyrrolidine-2-carbox amide], for which the “NTMT1 degradation after pre-treatment with proteasome inhibitor MG-132” value in data set [1] (HCT116, 1 μM MG-132 for 2 h, then 50 μM compound 24 h) is listed as “completely abolished”. In addition, the “NTMT1 level (Western blot)” value in data set [1] (HCT116, 25 μM, 24 h) was “almost depleted”. Also, the “NTMT1 level within 24 h” value in data set [1] (HCT116, 50 μM, 24 h) is reported as “almost completely depleted”. Further, the DC50 is 7.53 µM in data set [1] and 18.1 µM in data set [2]. In addition, the “onset of pronounced change of NTMT1 levels” value in data set [2] (HT29, 50 μM) is “not observed until 6 h”. Also, the “degradation of NTMT2” value in data set [8] (HCT116, various concentrations) was “cannot induce degradation of NTMT2”; in data set [8] (HT29, various concentrations) it was “cannot induce degradation of NTMT2”. The “cytotoxicity (cell viability, WST-8)” value in [3] and in [4] was “No significant cytotoxicity” throughout. For the same molecule, the “antiproliferative effect on ntmt1 KO cells” value in [5] is reported as “neither compound displayed an antiproliferative effect”. The “CALR expression relative to inhibitor 4 (Western blot)” value in data set [9] was ~ 1.4 fold. For the same molecule, the “fluorescence of NTMT1-eGFP fusion protein” value in [10] is on record as “most fluorescence signals were lost”. Besides, the “fluorescence of eGFP only (control plasmid)” value in [11] is reported as “did not show obvious reduction of fluorescence”.
For `NCCCC[C@H](NC(=O)[C@@H]1CCCN1C(=O)Cc1ccc(O)cc1)C(=O)N[C@@H](CCCN=C(N)N)C(N)=O` [BM30], the “selectivity toward NTMT1 and NTMT2” value in [12] is “nonselective inhibitor”.
